# According to ChEMBL document CHEMBL1649269, “In vitro activities of three new dihydrofolate reductase inhibitors against clinical isolates of gram-positive bacteria” (2009):
# Assays:
# Staphylococcus aureus [1] = experiment: Antimicrobial activity against methicillin-sensitive Staphylococcus aureus assessed as susceptible isolates by agar dilution method; format: functional
# Summary of the method: (§1)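 MICs against clinical MRSA or MSSA isolates by CLSI agar dilution, with S. aureus ATCC 29213 as control strain. Percentage of susceptible isolates was calculated from the MICs using CLSI breakpoints.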
# Staphylococcus aureus [2] = experiment: Antimicrobial activity against methicillin-resistant Staphylococcus aureus assessed as susceptible isolates by agar dilution method; format: functional; summary of the method: as §1
# Staphylococcus aureus [3] = experiment: Antimicrobial activity against Heterovancomycin-resistant Staphylococcus aureus by agar dilution method; format: functional
# Summary of the method: (§2)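 Clinical S. aureus isolates classed as hVISA or VISA by population analysis profiling. MICs by CLSI agar dilution, with S. aureus ATCC 29213 as control strain.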
# Staphylococcus aureus [4] = experiment: Antimicrobial activity against Heterovancomycin-resistant Staphylococcus aureus assessed as susceptible isolates by agar dilution method; format: functional
# Staphylococcus aureus [5] = experiment: Antimicrobial activity against vancomycin-resistant Staphylococcus aureus by agar dilution method; format: functional; summary of the method: as §2
# Staphylococcus aureus [6] = experiment: Antimicrobial activity against vancomycin-resistant Staphylococcus aureus assessed as susceptible isolates by agar dilution method; format: functional
# Staphylococcus [7] = experiment: Antimicrobial activity against Coagulase-negative Staphylococcus by agar dilution method; format: functional
# Summary of the method: (§3)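 CLSI agar dilution MIC testing of clinical isolates of staphylococci and Listeria. S. aureus ATCC 29213 and S. pneumoniae ATCC 49619 served as control strains. The percentage of susceptible isolates was calculated from CLSI breakpoints.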
# Staphylococcus [8] = experiment: Antimicrobial activity against Coagulase-negative Staphylococcus assessed as susceptible isolates by agar dilution method; format: functional; summary of the method: as §3
# [9] = system: Streptococcus sp. 'group A'; experiment: Antimicrobial activity against Group A Streptococcus by agar dilution method; format: functional
# Summary of the method: (§4)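 Clinical isolates of beta-hemolytic streptococci, S. mitis and S. pneumoniae were tested by CLSI methodology, with Mueller-Hinton medium supplemented with 5% lysed horse blood. S. aureus ATCC 29213 and S. pneumoniae ATCC 49619 served as control strains. The percentage of susceptible isolates was derived from CLSI breakpoints.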
# [10] = system: Streptococcus sp. 'group B'; experiment: Antimicrobial activity against Group B Streptococcus by agar dilution method; format: functional; summary of the method: as §4
# [11] = Antimicrobial activity against Group C Streptococcus by agar dilution method; format: functional; settings: Streptococcus sp. 'group C'; summary of the method: as §4
# [12] = Antimicrobial activity against Group G Streptococcus by agar dilution method; format: functional; settings: Streptococcus sp. 'group G'; summary of the method: as §4
# Streptococcus pneumoniae [13] = experiment: Antimicrobial activity against Streptococcus pneumoniae by agar dilution method; format: functional; summary of the method: as §4
# Streptococcus pneumoniae [14] = experiment: Antimicrobial activity against Streptococcus pneumoniae assessed as susceptible isolates by agar dilution method; format: functional; summary of the method: as §4
# Corynebacterium sp. = experiment: Antimicrobial activity against Corynebacterium spp. by agar dilution method; format: functional
# Listeria monocytogenes = experiment: Antimicrobial activity against Listeria monocytogenes by agar dilution method; format: functional; summary of the method: as §3
# Streptococcus mitis = experiment: Antimicrobial activity against Streptococcus mitis by broth dilution method
# Staphylococcus aureus [15] = experiment: Antimicrobial activity against methicillin-sensitive Staphylococcus aureus by agar dilution method; format: functional; summary of the method: as §1
# Staphylococcus aureus [16] = experiment: Antimicrobial activity against methicillin-resistant Staphylococcus aureus by agar dilution method; format: functional; summary of the method: as §1
# [17] = system: Streptococcus sp. 'group A'; experiment: Antimicrobial activity against Group A Streptococcus assessed as susceptible isolates by agar dilution method; format: functional; summary of the method: as §4
# [18] = system: Streptococcus sp. 'group B'; experiment: Antimicrobial activity against Group B Streptococcus assessed as susceptible isolates by agar dilution method; format: functional; summary of the method: as §4
# [19] = Antimicrobial activity against Group C Streptococcus assessed as susceptible isolates by agar dilution method; format: functional, Streptococcus sp. 'group C'; summary of the method: as §4
# [20] = Antimicrobial activity against Group G Streptococcus assessed as susceptible isolates by agar dilution method; format: functional, Streptococcus sp. 'group G'; summary of the method: as §4
SMILES,Activity (Staphylococcus aureus [1]) [%],MIC50 (Staphylococcus aureus [3]) [µg/mL],MIC90 (Staphylococcus aureus [3]) [µg/mL],Activity (Staphylococcus aureus [4]) [%],MIC50 (Staphylococcus aureus [5]) [µg/mL],MIC90 (Staphylococcus aureus [5]) [µg/mL],Activity (Staphylococcus aureus [6]) [%],MIC50 (Staphylococcus [7]) [µg/mL],MIC90 (Staphylococcus [7]) [µg/mL],Activity (Staphylococcus [8]) [%],MIC50 [9] [µg/mL],MIC90 [9] [µg/mL],MIC50 [10] [µg/mL],MIC90 [10] [µg/mL],MIC50 [11] [µg/mL],MIC90 [11] [µg/mL],MIC50 [12] [µg/mL],MIC90 [12] [µg/mL],MIC50 (Streptococcus pneumoniae [13]) [µg/mL],MIC90 (Streptococcus pneumoniae [13]) [µg/mL],other results
COc1c(N2C[C@@H]3CCCN[C@@H]3C2)c(F)cc2c(=O)c(C(=O)O)cn(C3CC3)c12 [MOXIFLOXACIN],92,4,4,8,8,8,0,0.25,8,55,0.25,0.5,0.25,0.5,0.25,0.5,0.25,0.5,0.25,0.25,Activity (Staphylococcus aureus [2]): 4%; MIC (Staphylococcus aureus [5]): 8 µg/mL; MIC [9]: 0.25 µg/mL; MIC [10]: 0.25 µg/mL; MIC [11]: 0.25 µg/mL; MIC [12]: 0.25 µg/mL; Activity (Streptococcus pneumoniae [14]): 100%; MIC50 (Corynebacterium sp.): 1 µg/mL; MIC90 (Corynebacterium sp.): 8 µg/mL; MIC (Listeria monocytogenes): 0.5 µg/mL; MIC50 (Listeria monocytogenes): 0.5 µg/mL; MIC90 (Listeria monocytogenes): 1 µg/mL; MIC50 (Streptococcus mitis): 0.25 µg/mL
CN(C)c1ccc(O)c2c1C[C@H]1C[C@H]3[C@H](N(C)C)C(O)=C(C(N)=O)C(=O)[C@@]3(O)C(O)=C1C2=O [MINOCYCLINE],100,0.25,0.5,92,1,4,96,0.5,2,96,0.12,0.25,16,32,0.25,4,0.25,16,0.25,0.25,MIC (Staphylococcus aureus [15]): 0.25 µg/mL; MIC50 (Staphylococcus aureus [15]): 0.25 µg/mL; MIC90 (Staphylococcus aureus [15]): 0.25 µg/mL; MIC (Staphylococcus aureus [16]): 0.25 µg/mL; MIC50 (Staphylococcus aureus [16]): 0.25 µg/mL; MIC90 (Staphylococcus aureus [16]): 0.25 µg/mL; MIC [9]: 0.12 µg/mL; Activity [17]: 100%; Activity [18]: 29%; Activity [19]: 84%; Activity [20]: 75%; Activity (Streptococcus pneumoniae [14]): 93%; MIC50 (Corynebacterium sp.): 2 µg/mL; MIC90 (Corynebacterium sp.): 16 µg/mL; MIC (Listeria monocytogenes): 0.25 µg/mL; MIC50 (Listeria monocytogenes): 0.25 µg/mL; MIC90 (Listeria monocytogenes): 16 µg/mL; MIC (Streptococcus mitis): 0.25 µg/mL; MIC50 (Streptococcus mitis): 0.25 µg/mL
COc1cc(Cc2cnc(N)nc2N)cc(OC)c1OC [TRIMETHOPRIM],92,1,16,80,1,32,71,16,32,48,0.5,1,1,1,0.5,1,1,1,1,4,MIC50 (Staphylococcus aureus [15]): 1 µg/mL; MIC90 (Staphylococcus aureus [15]): 2 µg/mL; MIC50 (Staphylococcus aureus [16]): 0.25 µg/mL; MIC90 (Staphylococcus aureus [16]): 32 µg/mL; Activity (Staphylococcus aureus [2]): 80%; MIC50 (Corynebacterium sp.): 16 µg/mL; MIC90 (Corynebacterium sp.): 16 µg/mL; MIC50 (Listeria monocytogenes): 0.06 µg/mL; MIC90 (Listeria monocytogenes): 0.06 µg/mL; MIC (Streptococcus mitis): < 0.008 µg/mL; MIC50 (Streptococcus mitis): 4 µg/mL
